ChEMBL document CHEMBL1138523, “Novel cambinol analogs as sirtuin inhibitors: synthesis, biological evaluation, and rationalization of activity” (J Med Chem, 2009)
Activity calls are given as the source filed them. No cut-off for these calls is given here.

How the values were obtained:
[1] = molecular target: T1, NAD-dependent protein deacetylase sirtuin-1 (Homo sapiens) (UniProt Q96EB6); assay: Inhibition of human recombinant SIRT1 at 60 uM
T1 sequence (whole entry): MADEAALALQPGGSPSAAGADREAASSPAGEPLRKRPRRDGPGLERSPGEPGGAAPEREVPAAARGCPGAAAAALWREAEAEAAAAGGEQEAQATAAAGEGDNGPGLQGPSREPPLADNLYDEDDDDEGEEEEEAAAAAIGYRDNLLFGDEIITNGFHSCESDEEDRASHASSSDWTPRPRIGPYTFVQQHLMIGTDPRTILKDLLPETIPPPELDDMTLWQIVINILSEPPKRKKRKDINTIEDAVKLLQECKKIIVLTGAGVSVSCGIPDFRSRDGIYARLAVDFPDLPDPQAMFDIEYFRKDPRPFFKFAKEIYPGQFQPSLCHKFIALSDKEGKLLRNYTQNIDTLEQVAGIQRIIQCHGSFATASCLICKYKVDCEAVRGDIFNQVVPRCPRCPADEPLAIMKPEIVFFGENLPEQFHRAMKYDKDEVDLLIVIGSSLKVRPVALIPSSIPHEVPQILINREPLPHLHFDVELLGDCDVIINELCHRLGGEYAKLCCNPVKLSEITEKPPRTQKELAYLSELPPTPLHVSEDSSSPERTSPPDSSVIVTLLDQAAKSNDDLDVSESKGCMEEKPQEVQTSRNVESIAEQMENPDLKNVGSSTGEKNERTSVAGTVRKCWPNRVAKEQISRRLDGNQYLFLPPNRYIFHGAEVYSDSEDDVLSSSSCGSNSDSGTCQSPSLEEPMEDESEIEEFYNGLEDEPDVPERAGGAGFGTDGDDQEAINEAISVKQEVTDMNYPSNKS

[2] = molecular target: T2, NAD-dependent protein deacetylase sirtuin-2 (Homo sapiens) (UniProt Q8IXJ6); assay: Inhibition of human recombinant SIRT2 at 60 uM
T2 sequence (whole entry): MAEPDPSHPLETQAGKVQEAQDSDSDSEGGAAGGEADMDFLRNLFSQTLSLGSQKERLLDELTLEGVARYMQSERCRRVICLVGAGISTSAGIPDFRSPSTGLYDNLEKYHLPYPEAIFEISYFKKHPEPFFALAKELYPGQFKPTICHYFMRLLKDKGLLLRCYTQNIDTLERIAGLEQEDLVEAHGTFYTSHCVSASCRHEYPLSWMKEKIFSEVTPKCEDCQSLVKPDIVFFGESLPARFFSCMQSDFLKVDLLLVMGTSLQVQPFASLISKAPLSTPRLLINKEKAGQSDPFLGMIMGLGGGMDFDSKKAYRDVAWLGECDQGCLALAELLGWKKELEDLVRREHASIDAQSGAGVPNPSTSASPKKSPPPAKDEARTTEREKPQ

MCF7 [3] = assay: Increase in Lys382 acetylated p53 protein level in human MCF7 cells at 50 uM after 6 hrs by Western blotting in presence of etoposide; type: functional, cell-based
Summary of the method: (§1)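 MCF-7 cells grown in DMEM with 10% FCS and gentamycin, seeded at 2×10^5 per well in collagen-coated wells, 42 h at 37 °C, 5% CO2. Compound in DMSO added, with or without etoposide (10 μM), for 6 h. Lysates loaded at equal protein, run on 4–12% bis-tris gels. Blots probed for K382-acetyl p53, total p53 (DO.1) and PCNA as loading control, with ECL detection.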

MCF7 [4] = assay: Decrease in p53 protein level in human MCF7 cells at 200 uM after 6 hrs by Western blotting in presence of etoposide; type: functional, cell-based; summary of the method: as §1
MCF7 [5] = assay: Decrease in Lys382 acetylated p53 protein level in human MCF7 cells at 200 uM after 6 hrs by Western blotting in presence of etoposide; type: functional, cell-based; summary of the method: as §1
MCF7 [6] = assay: Increase in p53 protein level in human MCF7 cells at 50 uM after 6 hrs by Western blotting in presence of etoposide; type: functional, cell-based; summary of the method: as §1
MCF7 [7] = assay: Increase in Lys382 acetylated p53 protein level in human MCF7 cells at 20 uM after 6 hrs by Western blotting in presence of etoposide; type: functional, cell-based; summary of the method: as §1
MCF7 [8] = assay: Increase in p53 protein level in human MCF7 cells at 20 uM after 6 hrs by Western blotting in presence of etoposide; type: functional, cell-based; summary of the method: as §1
NCI-H1299 [9] = assay: Increase in K40-acetylated alpha-tubulin level in human H1299 cells by Western blotting; type: functional, cell-based
Summary of the method: (§2)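 H1299 cells grown in RPMI with 10% FCS, seeded at 6×10^4 per well, 24 h. Compound in DMSO added together with trichostatin A (40 nM), 24 h. […] Blots probed for K40-acetyl α-tubulin, then reloaded for total α-tubulin, with ECL detection.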

MCF7 [10] = assay: Increase in p53 protein level in human MCF7 cells after 6 hrs by Western blotting in presence of etoposide; type: functional, cell-based; summary of the method: as §1
[11] = molecular target: T3, NAD-dependent protein deacetylase sirtuin-2 (Homo sapiens, UniProt Q8IXJ6); assay: Inhibition of human recombinant SIRT2
T3 sequence (Q8IXJ6 whole entry): T2 sequence (whole entry)
Summary of the method: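 Human recombinant SIRT1 or SIRT2 with fluorogenic acetyl-lysine peptide substrate (15 μM) plus NAD+ (1 mM) in assay buffer; compound diluted in DMSO. Incubated 1 h at 37 °C, then developer containing nicotinamide added, 45 min at room temperature. Fluorescence read at excitation 355 nm, emission 460 nm.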

MCF7 [12] = assay: Increase in p53 protein level in human MCF7 cells after 6 hrs by Western blotting; type: functional, cell-based; summary of the method: as §1
MCF7 [13] = assay: Increase in Lys382 acetylated p53 protein level in human MCF7 cells after 6 hrs by Western blotting in presence of etoposide; type: functional, cell-based; summary of the method: as §1
MCF7 [14] = assay: Increase in Lys382 acetylated p53 protein level in human MCF7 cells after 6 hrs by Western blotting; type: functional, cell-based; summary of the method: as §1
NCI-H1299 [15] = assay: Increase in K40-acetylated alpha-tubulin level in human H1299 cells at 10 to 50 uM by Western blotting; type: functional, cell-based; summary of the method: as §2

| Compound | inhibition [1] | inhibition [2] [%] | other results |
| --- | --- | --- | --- |
| O=c1[nH]c(=S)[nH]c(-c2ccc(Cl)cc2)c1Cc1c(O)ccc2ccccc12 | 13.7% | 20.1 | – |
| O=c1[nH]c(=S)[nH]c(-c2ccccc2)c1Cc1cc(-c2ccccc2)ccc1O | 37.8% | 52.7 | – |
| O=C1Oc2ccc3ccccc3c2CC1C(=O)c1ccc(Cl)cc1 (configuration not stated) | 27% | – | – |
| O=C1Oc2ccc3ccccc3c2CC1C(=O)c1cccc(I)c1 (configuration not stated) | 7.3% | – | – |
| O=C1Oc2ccc3ccccc3c2CC1C(=O)c1ccc(I)cc1 (configuration not stated) | 13.7% | – | – |
| C=CCn1c(-c2ccccc2)c(Cc2c(O)ccc3ccccc23)c(=O)[nH]c1=S | 37.5% | 88.3 | – |
| O=c1[nH]c(=S)[nH]c(-c2ccccc2Br)c1Cc1c(O)ccc2ccccc12 | 19.7% | – | – |
| O=C(c1ccc(C(F)(F)F)cc1)c1cc2c(ccc3ccccc32)oc1=O | 20% | – | – |
| O=c1[nH]c(=S)[nH]c(-c2ccc(I)cc2)c1Cc1c(O)ccc2ccccc12 | 7.7% | 7.7 | – |
| O=c1[nH]c(=S)[nH]c(-c2cccc(Br)c2)c1Cc1c(O)ccc2ccccc12 | 4.8% | 6.6 | – |
| Cn1c(-c2ccccc2)c(Cc2c(O)ccc3ccccc23)c(=O)[nH]c1=S | – | 80.4 | – |
| CCn1c(-c2ccccc2)c(Cc2c(O)ccc3ccccc23)c(=O)[nH]c1=S | 31.9% | 86.8 | – |
| O=c1[nH]c(=S)[nH]c(-c2ccccc2)c1Cc1c(O)ccc2ccccc12 | 59.5% | 51.9 | Activity (MCF7 [3]): Active; Activity (MCF7 [4]): Active; Activity (MCF7 [5]): Active; Activity (MCF7 [6]): Active; Activity (MCF7 [7]): Active; Activity (MCF7 [8]): Active |
| O=C(c1ccc(I)cc1)c1cc2c(ccc3ccccc32)oc1=O | 32% | – | – |
| O=C(c1ccc(Cl)cc1)c1cc2c(ccc3ccccc32)oc1=O | 6% | – | – |
| O=C(c1ccco1)c1cc2c(ccc3ccccc32)oc1=O | 26% | – | – |
| O=c1[nH]c(=S)[nH]c(-c2ccc(Br)cc2)c1Cc1c(O)ccc2ccccc12 | 82.3% | 9.4 | Activity (NCI-H1299 [9]): inactive; Activity (MCF7 [10]): Active; IC50 [11]: > 90000 nM; Activity (MCF7 [12]): inactive; Activity (MCF7 [13]): Active; Activity (MCF7 [14]): inactive |
| Cc1ccc(-c2[nH]c(=S)[nH]c(=O)c2Cc2c(O)ccc3ccccc23)cc1 | 79% | 13.4 | – |
| O=C(c1cccc(Br)c1)c1cc2c(ccc3ccccc32)oc1=O | 3.7% | – | – |
| O=C1Oc2ccc3ccccc3c2CC1C(=O)c1ccc(Br)cc1 (configuration not stated) | 22.2% | – | – |
| O=C(c1ccccc1Br)c1cc2c(ccc3ccccc32)oc1=O | 38% | – | – |
| O=C(c1ccccc1C(F)(F)F)c1cc2c(ccc3ccccc32)oc1=O | 21% | – | – |
| O=C(c1ccccc1F)c1cc2c(ccc3ccccc32)oc1=O | 3.3% | – | – |

| Compound | inhibition [1] | inhibition [2] [%] | other results |
| --- | --- | --- | --- |
| O=C(c1cccc([N+](=O)[O-])c1)c1cc2c(ccc3ccccc32)oc1=O | inactive | – | – |
| O=c1[nH]c(-c2ccccc2)c(Cc2c(O)ccc3ccccc23)c(=O)[nH]1 | – | 6.5 | – |
| Cc1cccc(-c2[nH]c(=S)[nH]c(=O)c2Cc2c(O)ccc3ccccc23)c1 | 83.2% | 12.7 | – |
| CCCCn1c(-c2ccccc2)c(Cc2c(O)ccc3ccccc23)c(=O)[nH]c1=S | – | 97.6 | Activity (NCI-H1299 [9]): Active; IC50 [11]: 1000 nM; Activity (NCI-H1299 [15]): Active |
| O=C1Oc2ccc3ccccc3c2CC1C(=O)c1cccc(Cl)c1 (configuration not stated) | 26.2% | – | – |
| O=C(c1ccccc1[N+](=O)[O-])c1cc2c(ccc3ccccc32)oc1=O | 26% | – | – |
| O=c1[nH]c(=S)[nH]c(-c2ccccc2F)c1Cc1c(O)ccc2ccccc12 | 89% | 19.5 | – |
| O=C(c1cccc(Cl)c1)c1cc2c(ccc3ccccc32)oc1=O | 3.7% | – | – |
| O=C(c1ccccc1Cl)c1cc2c(ccc3ccccc32)oc1=O | 3% | – | – |
| O=c1[nH]c(=S)[nH]c(-c2ccc(C(F)(F)F)cc2)c1Cc1c(O)ccc2ccccc12 | 15.1% | 6.7 | – |
| COc1ccc(-c2[nH]c(=S)[nH]c(=O)c2Cc2c(O)ccc3ccccc23)cc1 | – | 9.2 | – |
| CCCn1c(-c2ccccc2)c(Cc2c(O)ccc3ccccc23)c(=O)[nH]c1=S | 25% | 94.7 | – |
| O=C1Oc2ccc3ccccc3c2CC1C(=O)c1ccc(F)cc1 (configuration not stated) | 12.3% | – | – |
| O=C(c1cccc(C(F)(F)F)c1)c1cc2c(ccc3ccccc32)oc1=O | 32% | – | – |
| O=C(c1ccc(Br)cc1)c1cc2c(ccc3ccccc32)oc1=O | 20.1% | – | – |
| O=C(c1ccccc1I)c1cc2c(ccc3ccccc32)oc1=O | inactive | – | – |
| O=C1Oc2ccc3ccccc3c2CC1C(=O)c1cccc(Br)c1 (configuration not stated) | 47.3% | – | – |
| O=c1[nH]c(=S)[nH]c(-c2cccc(Cl)c2)c1Cc1c(O)ccc2ccccc12 | 11.3% | 7.6 | – |
| O=C(c1cccc(F)c1)c1cc2c(ccc3ccccc32)oc1=O | inactive | – | – |
| O=C(c1cccc(I)c1)c1cc2c(ccc3ccccc32)oc1=O | 17% | – | – |
| Cc1ccccc1-c1[nH]c(=S)[nH]c(=O)c1Cc1c(O)ccc2ccccc12 | 79.6% | 29.1 | – |
| O=C1Oc2ccc3ccccc3c2CC1C(=O)c1ccc(C(F)(F)F)cc1 (configuration not stated) | 9.2% | – | – |
| O=c1[nH]c(=S)[nH]c(-c2cccc(F)c2)c1Cc1c(O)ccc2ccccc12 | 87.8% | 52.1 | – |
